Results from ChEMBL document CHEMBL1687757, “Many chromosomal genes modulate MarA-mediated multidrug resistance in Escherichia coli” (2010).
In brackets after ≈: the same amount, converted by molar mass.

How the values were obtained:
Type in all cases: functional
Escherichia coli [1] = experiment: Antibacterial activity against wild-type Escherichia coli BW25113 after 20 hrs by Etest method; details: BW25113, 20 h
Procedure, shortened: (§1)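 MICs by Etest strips on Mueller-Hinton plates, following the manufacturer's specifications. Cells came from overnight liquid cultures in LB at 37°C with agitation. Plates were read after 20 h at 37°C. Antibiotics tested were cefoxitin, norfloxacin, chloramphenicol and minocycline.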

Escherichia coli [2] = experiment: Antibacterial activity against MarA-deficient Escherichia coli CR2000 after 20 hrs by Etest method; details: CR2000, 20 h
Procedure, shortened: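 Overnight LB-grown cultures (37°C, agitation) of the ΔmarRA strain (BW25113 background) tested on Mueller-Hinton plates with Etest strips per manufacturer's instructions. MIC read after 20 h at 37°C.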

Escherichia coli [3] = experiment: Antibacterial activity against MarA-overexpressing Escherichia coli CR1000 after 20 hrs by Etest method; details: CR1000, 20 h; procedure, shortened: as §1
Escherichia coli [4] = experiment: Ratio of MIC for marA-overproducing Escherichia coli CR1000 to MIC for MarA-deficient Escherichia coli CR2000
Procedure, shortened: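 MICs measured by Etest on Mueller-Hinton plates, read after 20 h at 37°C, for the ΔmarR strain (constitutive chromosomal marA overexpression) and the ΔmarRA strain (BW25113 background), both grown overnight in LB at 37°C. MarA-mediated MDR expressed as the ΔmarR/ΔmarRA MIC ratio.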

Escherichia coli [5] = experiment: Antibacterial activity against marA-overproducing Escherichia coli CR1000 harboring inactivated cspGp gene assessed as MarA-mediated multidrug resistance level by measuring fold change in MIC relative to MarA-deficient Escherichia coli CR2000
Procedure, shortened: (§2)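 Each inactivated gene was transferred into both the ΔmarR (CR1000) and the ΔmarRA (CR2000) BW25113 backgrounds. Each derivative was grown overnight in LB and tested by Etest on Mueller-Hinton plates, read after 20 h at 37°C, against cefoxitin, norfloxacin, chloramphenicol and minocycline. The MarA-mediated level compares the MIC in the ΔmarR derivative with the MIC in the matching ΔmarRA derivative.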

Escherichia coli [6] = experiment: Antibacterial activity against marA-overproducing Escherichia coli CR1000 harboring inactivated ompR gene assessed as MarA-mediated multidrug resistance level by measuring fold change in MIC relative to MarA-deficient Escherichia coli CR2000; procedure, shortened: as §2
Escherichia coli [7] = experiment: Antibacterial activity against marA-overproducing Escherichia coli CR1000 harboring inactivated appA gene assessed as MarA-mediated multidrug resistance level by measuring fold change in MIC relative to MarA-deficient Escherichia coli CR2000; procedure, shortened: as §2
Escherichia coli [8] = experiment: Antibacterial activity against marA-overproducing Escherichia coli CR1000 harboring inactivated degP gene assessed as MarA-mediated multidrug resistance level by measuring fold change in MIC relative to MarA-deficient Escherichia coli CR2000; procedure, shortened: as §2
Escherichia coli [9] = experiment: Antibacterial activity against marA-overproducing Escherichia coli CR1000 harboring inactivated maoC gene assessed as MarA-mediated multidrug resistance level by measuring fold change in MIC relative to MarA-deficient Escherichia coli CR2000; procedure, shortened: as §2
Escherichia coli [10] = experiment: Antibacterial activity against marA-overproducing Escherichia coli CR1000 harboring inactivated metL gene assessed as MarA-mediated multidrug resistance level by measuring fold change in MIC relative to MarA-deficient Escherichia coli CR2000; procedure, shortened: as §2
Escherichia coli [11] = experiment: Antibacterial activity against marA-overproducing Escherichia coli CR1000 harboring inactivated recD gene assessed as MarA-mediated multidrug resistance level by measuring fold change in MIC relative to MarA-deficient Escherichia coli CR2000; procedure, shortened: as §2
Escherichia coli [12] = experiment: Antibacterial activity against marA-overproducing Escherichia coli CR1000 harboring inactivated treC gene assessed as MarA-mediated multidrug resistance level by measuring fold change in MIC relative to MarA-deficient Escherichia coli CR2000; procedure, shortened: as §2
Escherichia coli [13] = experiment: Antibacterial activity against marA-overproducing Escherichia coli CR1000 harboring inactivated ynfE gene assessed as MarA-mediated multidrug resistance level by measuring fold change in MIC relative to MarA-deficient Escherichia coli CR2000; procedure, shortened: as §2
Escherichia coli [14] = experiment: Antibacterial activity against marA-overproducing Escherichia coli CR1000 harboring inactivated mhpT gene assessed as MarA-mediated multidrug resistance level by measuring fold change in MIC relative to MarA-deficient Escherichia coli CR2000; procedure, shortened: as §2
Escherichia coli [15] = experiment: Antibacterial activity against marA-overproducing Escherichia coli CR1000 harboring inactivated nikD gene assessed as MarA-mediated multidrug resistance level by measuring fold change in MIC relative to MarA-deficient Escherichia coli CR2000; procedure, shortened: as §2
Escherichia coli [16] = experiment: Antibacterial activity against marA-overproducing Escherichia coli CR1000 harboring inactivated metV gene assessed as MarA-mediated multidrug resistance level by measuring fold change in MIC relative to MarA-deficient Escherichia coli CR2000; procedure, shortened: as §2
Escherichia coli [17] = experiment: Antibacterial activity against marA-overproducing Escherichia coli CR1000 harboring inactivated yfdG gene assessed as MarA-mediated multidrug resistance level by measuring fold change in MIC relative to MarA-deficient Escherichia coli CR2000; procedure, shortened: as §2
Escherichia coli [18] = experiment: Antibacterial activity against marA-overproducing Escherichia coli CR1000 harboring inactivated yibLp gene assessed as MarA-mediated multidrug resistance level by measuring fold change in MIC relative to MarA-deficient Escherichia coli CR2000; procedure, shortened: as §2
Escherichia coli [19] = experiment: Antibacterial activity against marA-overproducing Escherichia coli CR1000 harboring inactivated yniDp gene assessed as MarA-mediated multidrug resistance level by measuring fold change in MIC relative to MarA-deficient Escherichia coli CR2000; procedure, shortened: as §2
Escherichia coli [20] = experiment: Antibacterial activity against marA-overproducing Escherichia coli CR1000 harboring inactivated hns gene assessed as MarA-mediated multidrug resistance level by measuring fold decrease in MIC relative to MarA-deficient Escherichia coli CR2000; set-up: scale not given: the % may be the effect or the level left; procedure, shortened: as §2
Escherichia coli [21] = experiment: Antibacterial activity against marA-overproducing Escherichia coli CR1000 harboring inactivated cyaA gene assessed as MarA-mediated multidrug resistance level by measuring fold decrease in MIC relative to MarA-deficient Escherichia coli CR2000; set-up: scale not given: the % may be the effect or the level left; procedure, shortened: as §2
Escherichia coli [22] = experiment: Antibacterial activity against marA-overproducing Escherichia coli CR1000 harboring inactivated pcnB gene assessed as MarA-mediated multidrug resistance level by measuring fold decrease in MIC relative to MarA-deficient Escherichia coli CR2000; set-up: scale not given: the % may be the effect or the level left; procedure, shortened: as §2
Escherichia coli [23] = experiment: Antibacterial activity against marA-overproducing Escherichia coli CR1000 harboring inactivated acrA gene assessed as MarA-mediated multidrug resistance level by measuring fold decrease in MIC relative to MarA-deficient Escherichia coli CR2000; set-up: scale not given: the % may be the effect or the level left; procedure, shortened: as §2
Escherichia coli [24] = experiment: Antibacterial activity against marA-overproducing Escherichia coli CR1000 harboring inactivated acrB gene assessed as MarA-mediated multidrug resistance level by measuring fold decrease in MIC relative to MarA-deficient Escherichia coli CR2000; set-up: scale not given: the % may be the effect or the level left; procedure, shortened: as §2
Escherichia coli [25] = experiment: Antibacterial activity against marA-overproducing Escherichia coli CR1000 harboring inactivated tolC gene assessed as MarA-mediated multidrug resistance level by measuring fold decrease in MIC relative to MarA-deficient Escherichia coli CR2000; set-up: scale not given: the % may be the effect or the level left; procedure, shortened: as §2
Escherichia coli [26] = experiment: Antibacterial activity against marA-overproducing Escherichia coli CR1000 harboring inactivated damX gene assessed as MarA-mediated multidrug resistance level by measuring fold decrease in MIC relative to MarA-deficient Escherichia coli CR2000; set-up: scale not given: the % may be the effect or the level left; procedure, shortened: as §2
Escherichia coli [27] = experiment: Antibacterial activity against marA-overproducing Escherichia coli CR1000 harboring inactivated crp gene assessed as MarA-mediated multidrug resistance level by measuring fold change in MIC relative to MarA-deficient Escherichia coli CR2000; procedure, shortened: as §2
Escherichia coli [28] = experiment: Antibacterial activity against marA-overproducing Escherichia coli CR1000 harboring inactivated alx gene assessed as MarA-mediated multidrug resistance level by measuring fold change in MIC relative to MarA-deficient Escherichia coli CR2000; procedure, shortened: as §2

SMILES | MIC (Escherichia coli [1]) [µg/mL] | MIC (Escherichia coli [2]) [µg/mL] | MIC (Escherichia coli [3]) [µg/mL] | Ratio (Escherichia coli [4]) | Activity (Escherichia coli [5]) [%] | Activity (Escherichia coli [6]) [%] | Activity (Escherichia coli [7]) [%] | Activity (Escherichia coli [8]) [%] | Activity (Escherichia coli [9]) [%] | Activity (Escherichia coli [10]) [%] | Activity (Escherichia coli [11]) [%] | Activity (Escherichia coli [12]) [%] | Activity (Escherichia coli [13]) [%] | Activity (Escherichia coli [14]) [%] | Activity (Escherichia coli [15]) [%] | Activity (Escherichia coli [16]) [%] | Activity (Escherichia coli [17]) [%] | Activity (Escherichia coli [18]) [%] | Activity (Escherichia coli [19]) [%] | Activity (Escherichia coli [20]) [%] | other results
CO[C@@]1(NC(=O)Cc2cccs2)C(=O)N2C(C(=O)O)=C(COC(N)=O)CS[C@@H]21 [CEFOXITIN] | 4 (≈ 9.36 µM) | 3.2 (≈ 7.49 µM) | 10.6 (≈ 24.8 µM) | 3.3 | 54 | 67 | 68 | 94 | 100 | 120 | 80 | 94 | 94 | 68 | 68 | 74 | 68 | 68 | 94 | 19 | Activity (Escherichia coli [21]): 43%; Activity (Escherichia coli [22]): 10%; Activity (Escherichia coli [23]): 16%; Activity (Escherichia coli [24]): 6%; Activity (Escherichia coli [25]): 0%; Activity (Escherichia coli [26]): 40%; Activity (Escherichia coli [27]): 21%
O=C(N[C@H](CO)[C@H](O)c1ccc([N+](=O)[O-])cc1)C(Cl)Cl [CHLORAMPHENICOL] | 10.7 (≈ 33.1 µM) | 8.1 (≈ 25.1 µM) | 23.9 (≈ 74 µM) | 3 | 93 | 93 | 93 | 50 | 75 | 100 | 50 | 85 | 93 | 100 | 50 | 75 | 93 | 50 | 125 | 20 | Activity (Escherichia coli [28]): 100%; Activity (Escherichia coli [21]): 46%; Activity (Escherichia coli [22]): 33%; Activity (Escherichia coli [23]): 8%; Activity (Escherichia coli [24]): 8%; Activity (Escherichia coli [25]): 0%; Activity (Escherichia coli [26]): 50%; Activity (Escherichia coli [27]): 29%
CN(C)c1ccc(O)c2c1C[C@H]1C[C@H]3[C@H](N(C)C)C(O)=C(C(N)=O)C(=O)[C@@]3(O)C(O)=C1C2=O [MINOCYCLINE] | 3.3 (≈ 7.21 µM) | 2.4 (≈ 5.25 µM) | 4.9 (≈ 10.7 µM) | 2 | 75 | 100 | 100 | 100 | 40 | 100 | 65 | 100 | 100 | 100 | 125 | 65 | 65 | 100 | 50 | 35 | Activity (Escherichia coli [28]): 65%; Activity (Escherichia coli [21]): 32%; Activity (Escherichia coli [22]): 30%; Activity (Escherichia coli [23]): 40%; Activity (Escherichia coli [24]): 40%; Activity (Escherichia coli [25]): 40%; Activity (Escherichia coli [26]): 30%; Activity (Escherichia coli [27]): 38%
CCn1cc(C(=O)O)c(=O)c2cc(F)c(N3CCNCC3)cc21 [NORFLOXACIN] | 0.09 (≈ 0.282 µM) | 0.07 (≈ 0.219 µM) | 0.21 (≈ 0.658 µM) | 3.1 | 91 | 77 | 84 | 91 | 61 | 91 | 77 | 46 | 68 | 91 | 68 | 91 | 91 | 68 | 77 | 23 | Activity (Escherichia coli [28]): 68%; Activity (Escherichia coli [21]): 41%; Activity (Escherichia coli [22]): 23%; Activity (Escherichia coli [23]): 0%; Activity (Escherichia coli [24]): 9%; Activity (Escherichia coli [25]): 0%; Activity (Escherichia coli [26]): 46%; Activity (Escherichia coli [27]): 33%
